In general, EC50 refers to the concentration giving half of the maximal effect.

One experiment has as its target rat mGlu7 (Rattus norvegicus, UniProt P35400). In words: Calcium mobilization assay, rat mGlu7/Gα15/HEK cells. The format is cell-based. As to conditions: for Kb / log α (affinity cooperativity) / log β (efficacy cooperativity) / log τB / α / β / τB: calcium assay. In general terms: Calcium assays in cells follow changes in intracellular calcium, usually with a dye or a luminescent sensor.

Another experiment has as its target rat mGlu2 (Rattus norvegicus, UniProt P31421). In words: Fold-shift assay in rat mGlu2/Gα15-expressing cells. The class given is cell-based. As to conditions: listed as VU0155094.
Experiment [1] concerns the target T1, rat mGlu8 (Rattus norvegicus, UniProt P70579). In words: Calcium mobilization assay, rat mGlu8/Gα15/HEK cells. The class given is cell-based. As to conditions: for Kb / log α (affinity cooperativity) / log β (efficacy cooperativity) / log τB / α / β / τB: calcium assay.
In experiment [2] the target is T1, rat mGlu8. Description: Thallium flux assay, HEK293 cells expressing rat mGlu8 and GIRK1/2 channels. The format is cell-based.
The target in another experiment is human mGlu4 (Homo sapiens, UniProt Q14833). Description: Calcium mobilization assay, human mGlu4/Gqi5/CHO cells. The class given is cell-based. As to conditions: for Kb / log α (affinity cooperativity) / log β (efficacy cooperativity) / α / β: calcium assay.
The subject of another experiment is SC-CA1 synapse. In words: Extracellular field potential recordings. Particulars: for effect on fEPSP slope: agonist alone: 3 μM LSP1-2111, 1 μM DCPG or 30 μM LSP4-2022. Details: species or system C57BL6/J mice. Summed up: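 Coronal hippocampal slices (400 μm) from six-week-old male mice anesthetized with isoflurane, cut in ice-cold sucrose solution. Slices recovered in NMDG-HEPES (15 min, 32 °C), then in ACSF (≥1 h, RT), and were perfused with 32 °C ACSF. CA1 stratum radiatum recordings used paired pulses (100 μs, 20 ms apart, 0.05 Hz). After 10 min baseline, drugs in ACSF were given for 5 or 10 min; PAM was preapplied 5 min, then coapplied with agonist. Slopes from three sweeps were averaged and normalized to predrug baseline. Paired-pulse ratio was second/first slope. N = 3–4; mean ± SEM.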

In the next experiment the target is mGlu4 (Rattus norvegicus, UniProt P31423). In words: Thallium flux assay, cells expressing mGlu4 and GIRK1/2. The format is cell-based. As to conditions: GIRK assay.

Marks after values point to notes of the source that are not given here.

T1 sequence (P70579 34-908): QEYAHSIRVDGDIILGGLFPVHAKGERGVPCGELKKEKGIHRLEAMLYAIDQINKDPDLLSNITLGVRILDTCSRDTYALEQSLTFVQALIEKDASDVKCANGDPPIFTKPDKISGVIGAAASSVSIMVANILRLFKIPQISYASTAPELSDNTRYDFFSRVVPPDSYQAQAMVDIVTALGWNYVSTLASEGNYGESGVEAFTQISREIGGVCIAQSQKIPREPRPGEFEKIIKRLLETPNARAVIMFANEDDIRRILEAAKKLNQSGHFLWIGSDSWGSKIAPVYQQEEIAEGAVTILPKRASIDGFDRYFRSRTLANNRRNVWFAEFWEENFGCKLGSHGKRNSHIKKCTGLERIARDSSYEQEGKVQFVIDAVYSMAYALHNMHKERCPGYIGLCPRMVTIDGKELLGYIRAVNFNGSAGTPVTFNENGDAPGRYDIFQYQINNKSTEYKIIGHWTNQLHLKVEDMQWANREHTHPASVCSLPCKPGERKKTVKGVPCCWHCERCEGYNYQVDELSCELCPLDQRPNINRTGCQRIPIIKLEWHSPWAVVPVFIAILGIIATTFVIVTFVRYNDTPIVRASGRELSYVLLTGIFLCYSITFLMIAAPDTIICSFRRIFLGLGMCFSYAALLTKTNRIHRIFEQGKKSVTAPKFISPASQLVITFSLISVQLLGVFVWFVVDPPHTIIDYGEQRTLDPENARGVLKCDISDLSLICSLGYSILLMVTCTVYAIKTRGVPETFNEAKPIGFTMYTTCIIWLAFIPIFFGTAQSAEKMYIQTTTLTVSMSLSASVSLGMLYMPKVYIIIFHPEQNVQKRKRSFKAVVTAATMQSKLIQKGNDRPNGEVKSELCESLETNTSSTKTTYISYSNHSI
human mGlu4, sequence (Q14833 33-912): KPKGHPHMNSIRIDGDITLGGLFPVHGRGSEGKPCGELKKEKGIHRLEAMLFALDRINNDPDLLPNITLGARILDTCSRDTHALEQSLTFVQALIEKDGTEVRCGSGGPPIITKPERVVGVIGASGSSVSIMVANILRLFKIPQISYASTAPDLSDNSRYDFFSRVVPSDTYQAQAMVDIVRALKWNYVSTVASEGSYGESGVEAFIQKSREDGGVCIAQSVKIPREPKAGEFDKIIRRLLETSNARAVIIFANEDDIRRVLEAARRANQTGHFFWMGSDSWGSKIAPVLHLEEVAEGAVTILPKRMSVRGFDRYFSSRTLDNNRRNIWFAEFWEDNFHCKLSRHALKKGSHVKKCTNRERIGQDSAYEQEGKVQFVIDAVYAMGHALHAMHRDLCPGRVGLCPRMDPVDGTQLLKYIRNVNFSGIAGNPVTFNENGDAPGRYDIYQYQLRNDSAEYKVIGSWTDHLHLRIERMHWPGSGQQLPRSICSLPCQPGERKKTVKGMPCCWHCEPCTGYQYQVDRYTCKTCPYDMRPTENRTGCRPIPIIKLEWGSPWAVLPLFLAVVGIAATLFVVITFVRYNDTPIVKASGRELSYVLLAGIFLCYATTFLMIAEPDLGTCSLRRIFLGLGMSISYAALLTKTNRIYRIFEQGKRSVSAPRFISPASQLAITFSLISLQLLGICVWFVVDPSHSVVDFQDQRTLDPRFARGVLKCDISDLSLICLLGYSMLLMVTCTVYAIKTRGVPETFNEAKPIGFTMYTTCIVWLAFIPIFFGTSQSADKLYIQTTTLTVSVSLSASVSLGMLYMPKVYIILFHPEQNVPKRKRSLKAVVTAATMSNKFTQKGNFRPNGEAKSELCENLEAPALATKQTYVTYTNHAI
rat mGlu7, sequence (P35400 35-915): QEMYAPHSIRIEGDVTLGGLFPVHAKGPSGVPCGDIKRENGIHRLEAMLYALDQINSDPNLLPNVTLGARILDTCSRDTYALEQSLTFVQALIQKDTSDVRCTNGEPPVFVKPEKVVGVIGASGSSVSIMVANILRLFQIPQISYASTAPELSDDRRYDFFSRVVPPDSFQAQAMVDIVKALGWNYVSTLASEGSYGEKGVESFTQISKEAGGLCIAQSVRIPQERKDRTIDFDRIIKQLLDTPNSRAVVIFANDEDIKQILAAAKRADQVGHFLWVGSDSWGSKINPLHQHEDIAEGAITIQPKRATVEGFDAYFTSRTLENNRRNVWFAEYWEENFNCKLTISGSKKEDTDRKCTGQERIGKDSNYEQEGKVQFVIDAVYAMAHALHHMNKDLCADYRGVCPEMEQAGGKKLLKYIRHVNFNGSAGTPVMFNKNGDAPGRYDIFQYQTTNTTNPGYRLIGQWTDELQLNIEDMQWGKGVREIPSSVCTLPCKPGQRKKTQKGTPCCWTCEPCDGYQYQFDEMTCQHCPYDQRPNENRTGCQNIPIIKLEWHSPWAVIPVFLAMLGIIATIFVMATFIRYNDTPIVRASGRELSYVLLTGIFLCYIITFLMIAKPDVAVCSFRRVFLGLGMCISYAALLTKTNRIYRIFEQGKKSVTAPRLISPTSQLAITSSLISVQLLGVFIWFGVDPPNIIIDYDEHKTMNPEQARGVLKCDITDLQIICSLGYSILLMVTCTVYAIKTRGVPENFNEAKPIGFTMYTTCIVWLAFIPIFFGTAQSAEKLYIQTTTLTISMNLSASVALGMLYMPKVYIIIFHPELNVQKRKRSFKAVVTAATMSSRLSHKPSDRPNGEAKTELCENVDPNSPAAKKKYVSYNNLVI
mGlu4, sequence (P31423 33-912): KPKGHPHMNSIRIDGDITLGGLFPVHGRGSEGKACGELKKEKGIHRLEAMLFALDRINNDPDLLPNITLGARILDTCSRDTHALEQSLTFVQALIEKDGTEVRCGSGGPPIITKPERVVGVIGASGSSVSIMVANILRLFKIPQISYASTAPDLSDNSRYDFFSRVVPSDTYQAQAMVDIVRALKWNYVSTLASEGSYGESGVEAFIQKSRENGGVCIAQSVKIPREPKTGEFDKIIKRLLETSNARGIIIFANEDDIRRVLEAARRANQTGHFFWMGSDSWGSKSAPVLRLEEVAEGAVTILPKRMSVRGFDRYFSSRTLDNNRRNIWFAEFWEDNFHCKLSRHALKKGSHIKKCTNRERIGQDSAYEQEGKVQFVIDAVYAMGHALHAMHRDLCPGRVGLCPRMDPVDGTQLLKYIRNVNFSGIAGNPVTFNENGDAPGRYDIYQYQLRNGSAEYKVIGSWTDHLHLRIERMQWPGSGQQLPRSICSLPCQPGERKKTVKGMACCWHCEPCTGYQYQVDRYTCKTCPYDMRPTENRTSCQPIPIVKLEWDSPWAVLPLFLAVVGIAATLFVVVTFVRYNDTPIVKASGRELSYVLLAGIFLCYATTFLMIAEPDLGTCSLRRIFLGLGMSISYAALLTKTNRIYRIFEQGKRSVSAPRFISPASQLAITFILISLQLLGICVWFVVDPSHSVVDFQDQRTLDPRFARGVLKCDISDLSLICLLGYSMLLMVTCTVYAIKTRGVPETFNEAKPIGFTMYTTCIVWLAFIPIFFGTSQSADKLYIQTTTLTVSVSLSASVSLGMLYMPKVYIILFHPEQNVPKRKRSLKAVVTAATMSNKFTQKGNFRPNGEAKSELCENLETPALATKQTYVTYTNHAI
rat mGlu2, sequence (P31421 19-872): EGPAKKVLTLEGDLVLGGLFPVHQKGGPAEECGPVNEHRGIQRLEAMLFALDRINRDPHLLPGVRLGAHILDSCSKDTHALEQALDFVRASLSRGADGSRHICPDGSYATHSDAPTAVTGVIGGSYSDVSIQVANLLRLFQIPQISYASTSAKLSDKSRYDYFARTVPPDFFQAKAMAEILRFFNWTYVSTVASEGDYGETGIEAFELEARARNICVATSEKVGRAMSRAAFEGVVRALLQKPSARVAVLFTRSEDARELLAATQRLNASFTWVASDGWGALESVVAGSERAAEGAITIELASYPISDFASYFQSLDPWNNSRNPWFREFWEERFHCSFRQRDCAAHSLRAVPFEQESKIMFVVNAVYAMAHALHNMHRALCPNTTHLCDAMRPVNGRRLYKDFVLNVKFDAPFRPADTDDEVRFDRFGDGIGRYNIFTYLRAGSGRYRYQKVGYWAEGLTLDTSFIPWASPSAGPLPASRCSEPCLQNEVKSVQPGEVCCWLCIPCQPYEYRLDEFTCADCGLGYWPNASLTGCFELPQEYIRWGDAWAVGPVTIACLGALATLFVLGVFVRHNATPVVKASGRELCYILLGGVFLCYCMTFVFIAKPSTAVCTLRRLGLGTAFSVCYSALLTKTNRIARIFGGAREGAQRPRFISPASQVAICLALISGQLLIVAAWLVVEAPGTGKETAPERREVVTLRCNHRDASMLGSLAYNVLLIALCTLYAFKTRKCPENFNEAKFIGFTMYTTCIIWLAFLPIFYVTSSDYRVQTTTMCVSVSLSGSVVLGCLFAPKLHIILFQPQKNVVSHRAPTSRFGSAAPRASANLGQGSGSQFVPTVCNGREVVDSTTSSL

For `COC(=O)c1ccc(-n2c(C)cc(C(=O)CSc3ccc(NC(C)=O)cc3)c2C)cc1` [Compound 1, methyl 4-(3-(2-((4-acetamidophenyl)thio)acetyl)-2,5-dimethyl-1H-pyrrol-1-yl)benzoate], the Kb on rat mGlu7 (KB, agonist LSP4-2022) is 8 µM; at rat mGlu7 (pKB, agonist Glu, eq 2) it was 17 µM; at rat mGlu7 (pKB, agonist L-AP4, eq 2), 4.17 µM; on rat mGlu8 [1] (agonist Glu) it was 8.6 µM; at rat mGlu8 [1] (agonist L-AP4), 14.7 µM; on rat mGlu8 [1] (agonist LSP4-2022) it was 14 µM. The Kb at human mGlu4 (KB, agonist Glu) is 13.3 µM; on human mGlu4 (KB, agonist L-AP4), 13.2 µM; on human mGlu4 (KB, agonist LSP4-2022) it was 10.6 µM; on human mGlu4 (pKB, agonist L-AP4, eq 2), 13.2 µM. In addition, the “fold greater modulator affinity with L-AP4 than with glutamate as agonist” value on rat mGlu7 (calcium) is listed as 4 fold. In addition, the “log α (affinity cooperativity)” value at rat mGlu7 (agonist Glu) is reported as 0.58 ± 0.13; on rat mGlu7 (agonist L-AP4), 0.39 ± 0.21; at rat mGlu7 (agonist LSP4-2022) it was 0.82 ± 0.26 ^l; at rat mGlu8 [1] (agonist Glu), 0.61 ± 0.39; at rat mGlu8 [1] (agonist L-AP4), 0.92 ± 0.08 ^k; on rat mGlu8 [1] (agonist LSP4-2022), 0.93 ± 0.06 ^l. Moreover, the entries for the “log α (affinity cooperativity)” value at human mGlu4 (agonist Glu), on human mGlu4 (agonist L-AP4) and on human mGlu4 (agonist LSP4-2022) were 0.28 ± 0.07, “–0.15 ± 0.30 ^k” and 0.17 ± 0.13 ^l, respectively. Moreover, the “log β (efficacy cooperativity)” value on rat mGlu7 (agonist Glu) is recorded as 0.68 ± 0.12 ^g ^h; on rat mGlu7 (agonist L-AP4) it was 0.07 ± 0.03 ^g ^i; on rat mGlu7 (agonist LSP4-2022), “–0.10 ± 0.10 ^g ^j”; at rat mGlu8 [1] (agonist Glu) it was 0.08 ± 0.02 ^h; at rat mGlu8 [1] (agonist L-AP4), 0.05 ± 0.03 ^i; on rat mGlu8 [1] (agonist LSP4-2022), 0.05 ± 0.06 ^j. For the same compound, the “log β (efficacy cooperativity)” value is 0.16 ± 0.08 ^f ^h at human mGlu4 (agonist Glu), 0.67 ± 0.27 ^f ^i at human mGlu4 (agonist L-AP4) and 0.33 ± 0.07 ^j on human mGlu4 (agonist LSP4-2022). The “log τB” value is “–0.17 ± 0.03” on rat mGlu7 (agonist Glu); “–0.09 ± 0.04” on rat mGlu7 (agonist L-AP4); “–0.22 ± 0.06” at rat mGlu7 (agonist LSP4-2022); “–0.12 ± 0.03” at rat mGlu8 [1] (agonist Glu); “–0.14 ± 0.04” on rat mGlu8 [1] (agonist L-AP4); “–0.10 ± 0.06” on rat mGlu8 [1] (agonist LSP4-2022). Besides, the α is listed as 3.8 at rat mGlu7 (agonist Glu); 2.4 at rat mGlu7 (agonist L-AP4); 6.6 at rat mGlu7 (agonist LSP4-2022); 4.1 at rat mGlu8 [1] (agonist Glu); 8.3 at rat mGlu8 [1] (agonist L-AP4); 8.6 on rat mGlu8 [1] (agonist LSP4-2022). Also, the results for the α on human mGlu4 (agonist Glu), at human mGlu4 (agonist L-AP4) and at human mGlu4 (agonist LSP4-2022) were 1.9, 0.71 and 1.5, respectively. Besides, the β is 4.8 at rat mGlu7 (agonist Glu); 1.2 at rat mGlu7 (agonist L-AP4); 0.8 at rat mGlu7 (agonist LSP4-2022); 1.2 on rat mGlu8 [1] (agonist Glu); 1.1 on rat mGlu8 [1] (agonist L-AP4); 1.1 on rat mGlu8 [1] (agonist LSP4-2022). Also, the figures for the β at human mGlu4 (agonist Glu), at human mGlu4 (agonist L-AP4) and on human mGlu4 (agonist LSP4-2022) were 1.4, 4.7 and 2.1, respectively. In addition, the τB is 0.81 on rat mGlu7 (agonist Glu); 0.61 on rat mGlu7 (agonist LSP4-2022); 0.75 at rat mGlu8 [1] (agonist Glu); 0.73 at rat mGlu8 [1] (agonist L-AP4); 0.80 on rat mGlu8 [1] (agonist LSP4-2022). In addition, the “shift of glutamate concentration-response (PAM or NAM activity) at mGlu2” value on rat mGlu2 is “inactive”. For the same compound, a half-maximal response at rat mGlu8 [2] (EC50) required 1.62 µM. Moreover, the “agonist activity in the absence of glutamate” value at rat mGlu8 [2] is reported as “did not exhibit agonist activity”. The “effect on paired-pulse ratio” value in the experiment on SC-CA1 synapse (PAM and LSP4-2022 applied together) is recorded as “increases the paired-pulse ratio”.

Turning to `O=C(Nc1ccc(Oc2ccc(Cl)cn2)c(Cl)c1)c1ccccn1` [Compound 20, N-(3-chloro-4-((5-chloropyridin-2-yl)oxy)phenyl)picolinamide], on mGlu4 (agonist Glu), the “log αβ (combined cooperativity)” value is 0.54 ± 0.06 ^i, the αβ is reported as 3.5 and the Kb is 0.306 µM. At mGlu4 (agonist L-AP4), the “log αβ (combined cooperativity)” value is 0.58 ± 0.04 ^j, the αβ is listed as 3.8 and the Kb was determined as 0.304 µM. On mGlu4 (agonist LSP4-2022), the “log αβ (combined cooperativity)” value was 0.54 ± 0.003 ^k, the αβ was determined as 3.5 and the Kb stood at 0.268 µM.

Take `N[C@H](C(=O)O)c1ccc(C(=O)O)c(C(=O)O)c1` [DCPG, (S)-3,4-dicarboxyphenylglycine]: in the experiment with SC-CA1 synapse, the “effect on fEPSP slope” value is on record as “has no effect on fEPSP slope”.

As for `COc1cc(C(O)P(=O)(O)CC[C@H](N)C(=O)O)cc([N+](=O)[O-])c1O` (stereo partly drawn) [LSP1-2111, (2S)-2-amino-4-[hydroxy[hydroxy(4-hydroxy-3-methoxy-5-nitro-phenyl)methyl]phosphoryl]butanoic acid], the “effect on fEPSP slope” value with SC-CA1 synapse is “has no effect on fEPSP slope”.

Regarding `N[C@@H](CCP(=O)(O)C(O)c1ccc(OCC(=O)O)cc1)C(=O)O` (stereo partly drawn) [LSP4-2022, (2S)-2-amino-4-(((4-(carboxymethoxy)phenyl)(hydroxy)methyl)(hydroxy)phosphoryl)butanoic acid, reference compound], at rat mGlu8 [1] (calcium), the “fold lower affinity compared to glutamate” value worked out at 10 fold. Further, the “Fold ΔpKA vs. Glu (fold higher affinity than glutamate)” value on human mGlu4 (calcium) stood at 9 fold. Further, the “effect on paired-pulse ratio” value in the experiment with SC-CA1 synapse (30 μM LSP4-2022 alone) is “causes an increase in paired-pulse ratio”. Also, the “effect on fEPSP slope” value in the experiment with SC-CA1 synapse is “causes a decrease in the fEPSP slope”.

These data come from publication PMC4306484 (ACS Chemical Neuroscience, 2014).
